Measurements: ChEMBL document CHEMBL2406974, “Xanthone glycoside constituents of Swertia kouitchensis with α-glucosidase inhibitory activity” (J Nat Prod, 2013)

assay: Inhibition of Saccharomyces cerevisiae alpha-glucosidase using p-nitrophenyl-alpha-D-glucopyranoside as substrate preincubated for 15 mins
In short: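 Yeast enzyme at 0.6 U/mL in 0.1 M potassium phosphate buffer, pH 6.8. It was preincubated at 37 °C with test compound in water containing 0.5% DMSO. The reaction was started with 5.0 mM PNPG solution in the same buffer and incubated at 37 °C. It was stopped with 0.2 M Na2CO3 in phosphate buffer. Released p-nitrophenol was read at 405 nm, with IC50 as the output.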

Row | IC50 [µM] | SMILES
1 | 956 | COc1cc(O[C@@H]2O[C@H](CO[C@@H]3O[C@H](CO)[C@@H](O)[C@H](O)[C@H]3O)[C@@H](O)[C@H](O)[C@H]2O)c2c(=O)c3cccc(OC)c3oc2c1
2 | 126 | COc1cc(O)c2c(=O)c3c(O[C@@H]4O[C@H](CO)[C@@H](O)[C@H](O)[C@H]4O)ccc(O)c3oc2c1 [SWERTIANOLIN]
3 | 693 | COc1cc(O[C@@H]2O[C@H](CO[C@@H]3O[C@H](CO)[C@@H](O)[C@H](O)[C@H]3O)[C@@H](O)[C@H](O)[C@H]2O)c2c(=O)c3c(O)ccc(OC)c3oc2c1
4 | 184 | COc1ccc(O)c2c(=O)c3c(O)cc(O[C@@H]4O[C@H](CO[C@@H]5OC[C@@H](O)[C@H](O)[C@H]5O)[C@@H](O)[C@H](O)[C@H]4O)c(OC)c3oc12
5 | 383 | COc1cc(O[C@@H]2O[C@H](CO[C@@H]3OC[C@@H](O)[C@H](O)[C@H]3O)[C@@H](O)[C@H](O)[C@H]2O)c2c(=O)c3c(OC)c(OC)ccc3oc2c1OC
6 | 714 | COc1cc(O)c2c(=O)c3c(O[C@@H]4O[C@H](CO)[C@@H](O)[C@H](O)[C@H]4O)c(O[C@@H]4O[C@@H](C)[C@H](O)[C@@H](O)[C@H]4O)ccc3oc2c1
7 | 296 | O=c1c2cc(O)c(O)cc2oc2cc(O)c([C@@H]3O[C@H](CO)[C@@H](O)[C@H](O)[C@H]3O)c(O)c12 [MANGIFERIN]
8 | 1500 | COc1cc(O[C@@H]2O[C@H](CO[C@@H]3OC[C@@H](O)[C@H](O)[C@H]3O)[C@@H](O)[C@H](O)[C@H]2O)c2c(=O)c3c(OC)c(O)ccc3oc2c1OC
9 | 360 | COc1cc(O[C@@H]2O[C@H](CO[C@@H]3OC[C@@H](O)[C@H](O)[C@H]3O)[C@@H](O)[C@H](O)[C@H]2O)c2c(=O)c3c(OC)ccc(OC)c3oc2c1
10 | 701 | COc1cc(O[C@@H]2O[C@H](CO)[C@@H](O)[C@H](O)[C@H]2O)c2c(=O)c3c(OC)c(O)ccc3oc2c1O
11 | > 1720 | COc1cc(O)c2c(=O)c3c(O)c(O[C@@H]4O[C@H](CO)[C@@H](O)[C@H](O)[C@H]4O[C@@H]4O[C@@H](C)[C@H](O)[C@@H](O)[C@H]4O)ccc3oc2c1
12 | 451 | COc1cc(O[C@@H]2O[C@H](CO[C@@H]3OC[C@@H](O)[C@H](O)[C@H]3O)[C@@H](O)[C@H](O)[C@H]2O)c2c(=O)c3c(O)c(OC)ccc3oc2c1
13 | 371 | COc1cc(O[C@@H]2O[C@H](CO[C@@H]3OC[C@@H](O)[C@H](O)[C@H]3O)[C@@H](O)[C@H](O)[C@H]2O)c2c(=O)c3c(OC)c(OC)cc(OC)c3oc2c1
14 | 627 | C[C@H]1O[C@H](O[C@H]2[C@H](O)[C@@H](O)[C@@H](O[C@H]3[C@H](O)[C@@H](O)C(O)O[C@@H]3CO)O[C@@H]2CO)[C@H](O)[C@@H](O)[C@@H]1N[C@H]1C=C(CO)[C@@H](O)[C@H](O)[C@H]1O (some centres undefined) [ACARBOSE]
